Measured values: ChEMBL document CHEMBL3580633, “Benzoxaborole antimalarial agents. Part 4. Discovery of potent 6-(2-(alkoxycarbonyl)pyrazinyl-5-oxy)-1,3-dihydro-1-hydroxy-2,1-benzoxaboroles” (J Med Chem, 2015)

Tested on: Plasmodium berghei
Experiment: Antiplasmodial activity against Plasmodium berghei infected in Swiss Webster mouse assessed as mouse survival at 30 mg/kg, po dosed once daily for 4 consecutive days beginning 1 hr after initial infection and measured on day 7 post infection by Giemsa staining method
Assay type: functional
Conditions: not given
Procedure, shortened: (§1)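 Female Swiss Webster mice (about 20 g) were infected ip with 6 × 10^6 P. berghei-infected erythrocytes from a donor mouse. They were dosed by oral gavage once daily for 4 days, starting 1 h post-infection, in PEG 300/propylene glycol/water (55/25/20 by weight). Parasitemia was read daily on Giemsa smears from day 4, and mice were euthanized above 50% parasitemia. Percent survival was tracked to 21 days.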

| SMILES | survival at 30 mg/kg [%] |
| --- | --- |
| CCN(CC)CCCC(C)Nc1ccnc2cc(Cl)ccc12 (stereo not given) [CHLOROQUINE] | 100 |

Tested on: Plasmodium berghei
Experiment: Antiplasmodial activity against Plasmodium berghei infected in Swiss Webster mouse assessed as mouse survival at 30 mg/kg, po dosed once daily for 4 consecutive days beginning 1 hr after initial infection and measured on day 16 to 19 post infection by Giemsa staining method
Assay type: functional
Conditions: not given
Procedure, shortened: as §1

| SMILES | survival at 30 mg/kg [%] |
| --- | --- |
| CCN(CC)CCCC(C)Nc1ccnc2cc(Cl)ccc12 (stereo not given) [CHLOROQUINE] | 100 |

Tested on: Plasmodium berghei
Experiment: Antiplasmodial activity against Plasmodium berghei infected in Swiss Webster mouse assessed as mouse survival at 30 mg/kg, po dosed once daily for 4 consecutive days beginning 1 hr after initial infection and measured on day 13 post infection by Giemsa staining method
Assay type: functional
Conditions: not given
Procedure, shortened: as §1

| SMILES | survival at 30 mg/kg [%] |
| --- | --- |
| CCN(CC)CCCC(C)Nc1ccnc2cc(Cl)ccc12 (stereo not given) [CHLOROQUINE] | 100 |

Tested on: Plasmodium berghei
Experiment: Antiplasmodial activity against Plasmodium berghei infected in Swiss Webster mouse assessed as mouse survival at 30 mg/kg, po dosed once daily for 4 consecutive days beginning 1 hr after initial infection and measured on day 20 post infection by Giemsa staining method
Assay type: functional
Conditions: not given
Procedure, shortened: as §1

| SMILES | survival at 30 mg/kg [%] |
| --- | --- |
| CCN(CC)CCCC(C)Nc1ccnc2cc(Cl)ccc12 (stereo not given) [CHLOROQUINE] | 20 |

Tested on: Plasmodium berghei
Experiment: Antiplasmodial activity against Plasmodium berghei infected in Swiss Webster mouse assessed as mouse survival at 30 mg/kg, po dosed once daily for 4 consecutive days beginning 1 hr after initial infection and measured on day 5 post infection by Giemsa staining method
Assay type: functional
Conditions: not given
Procedure, shortened: as §1

| SMILES | survival at 30 mg/kg [%] |
| --- | --- |
| CCN(CC)CCCC(C)Nc1ccnc2cc(Cl)ccc12 (stereo not given) [CHLOROQUINE] | 100 |

Tested on: Plasmodium falciparum
Experiment: Antimalarial activity against chloroquine-resistant Plasmodium falciparum W2 cultured in human erythrocytes assessed as inhibition of parasite growth at 5 uM incubated for 48 hrs by YOYO-1 staining based flow cytometry
Assay type: functional
Conditions: W2, 48 h
Procedure, shortened: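 W2 P. falciparum grown in human erythrocytes in RPMI-1640 with 10% human serum or 0.5% Albumax, under 3% O2/5% CO2/92% N2. Sorbitol-synchronised rings at 2% hematocrit, 1% parasitemia, exposed to one concentration for 48 h. Cells fixed in 2% formaldehyde, stained with YOYO-1, and parasites per erythrocyte counted by flow cytometry. Value given as percent inhibition versus untreated control.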

| SMILES | inhibition at 5 µM [%] |
| --- | --- |
| COC(=O)c1cnc(Oc2ccc3c(c2)B(O)OC3)nc1 | 80 |
| CCOC(=O)c1ccc(Oc2ccc3c(c2)B(O)OC3)cc1 | 0 |
| CCOC(=O)c1ccc(Oc2ccc3c(c2)B(O)OC3)nc1 | 0 |

Tested on: Plasmodium berghei
Experiment: Antiplasmodial activity against Plasmodium berghei infected in Swiss Webster mouse assessed as mouse survival at 30 mg/kg, po dosed once daily for 4 consecutive days beginning 1 hr after initial infection and measured on day 18 post infection by Giemsa staining method
Assay type: functional
Conditions: not given
Procedure, shortened: as §1

| SMILES | survival at 30 mg/kg [%] |
| --- | --- |
| CCN(CC)CCCC(C)Nc1ccnc2cc(Cl)ccc12 (stereo not given) [CHLOROQUINE] | 100 |

Tested on: Plasmodium berghei
Experiment: Antiplasmodial activity against Plasmodium berghei infected in Swiss Webster mouse assessed as mouse survival at 30 mg/kg, po dosed once daily for 4 consecutive days beginning 1 hr after initial infection and measured on day 9 post infection by Giemsa staining method
Assay type: functional
Conditions: not given
Procedure, shortened: as §1

| SMILES | survival at 30 mg/kg [%] |
| --- | --- |
| CCN(CC)CCCC(C)Nc1ccnc2cc(Cl)ccc12 (stereo not given) [CHLOROQUINE] | 100 |

Tested on: Plasmodium berghei
Experiment: Antiplasmodial activity against Plasmodium berghei infected in Swiss Webster mouse assessed as mouse survival at 30 mg/kg, po dosed once daily for 4 consecutive days beginning 1 hr after initial infection and measured on day 15 post infection by Giemsa staining method
Assay type: functional
Conditions: not given
Procedure, shortened: as §1

| SMILES | survival at 30 mg/kg [%] |
| --- | --- |
| CCN(CC)CCCC(C)Nc1ccnc2cc(Cl)ccc12 (stereo not given) [CHLOROQUINE] | 100 |

Tested on: Plasmodium berghei
Experiment: Antiplasmodial activity against Plasmodium berghei infected in Swiss Webster mouse assessed as mouse survival at 30 mg/kg, po dosed once daily for 4 consecutive days beginning 1 hr after initial infection and measured on day 6 post infection by Giemsa staining method
Assay type: functional
Conditions: not given
Procedure, shortened: as §1

| SMILES | survival at 30 mg/kg [%] |
| --- | --- |
| CCN(CC)CCCC(C)Nc1ccnc2cc(Cl)ccc12 (stereo not given) [CHLOROQUINE] | 100 |

Tested on: Plasmodium berghei
Experiment: Antiplasmodial activity against Plasmodium berghei infected in Swiss Webster mouse assessed as mouse survival at 30 mg/kg, po dosed once daily for 4 consecutive days beginning 1 hr after initial infection and measured on day 10 post infection by Giemsa staining method
Assay type: functional
Conditions: not given
Procedure, shortened: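 Female Swiss Webster mice (about 20 g) infected ip with 6 × 10^6 P. berghei-infected erythrocytes. Oral gavage once daily for 4 days, starting 1 h after infection. Vehicle PEG300/propylene glycol/water (55/25/20 by weight). Giemsa-smear parasitemia counted daily from day 4. Mice euthanised above 50% parasitemia. Survival followed to day 21, 5 mice per dose, chloroquine 30 mg/kg as reference.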

| SMILES | survival at 30 mg/kg [%] |
| --- | --- |
| CCN(CC)CCCC(C)Nc1ccnc2cc(Cl)ccc12 (stereo not given) [CHLOROQUINE] | 100 |

Tested on: Plasmodium berghei
Experiment: Antiplasmodial activity against Plasmodium berghei infected in Swiss Webster mouse assessed as mouse survival at 30 mg/kg, po dosed once daily for 4 consecutive days beginning 1 hr after initial infection and measured on day 8 post infection by Giemsa staining method
Assay type: functional
Conditions: not given
Procedure, shortened: as §1

| SMILES | survival at 30 mg/kg [%] |
| --- | --- |
| CCN(CC)CCCC(C)Nc1ccnc2cc(Cl)ccc12 (stereo not given) [CHLOROQUINE] | 100 |

Tested on: Plasmodium falciparum
Experiment: Antimalarial activity against chloroquine-resistant Plasmodium falciparum W2 cultured in human erythrocytes assessed as inhibition of parasite growth incubated for 48 hrs by YOYO-1 staining based flow cytometry
Assay type: functional, organism-based
Conditions: W2, 48 h

| SMILES | IC50 [nM] |
| --- | --- |
| CC(C)(N)COC(=O)c1cnc(Oc2ccc3c(c2)B(O)OC3)cn1 | 190 |
| CC(C)COC(=O)c1cnc(Oc2ccc3c(c2)B(O)OC3)cn1 | 0.5 |
| CC(C)(C)COC(=O)c1cnc(Oc2ccc3c(c2)B(O)OC3)cn1 | 6.6 |
| OB1OCc2ccc(Oc3cnccn3)cc21 | 9380 |
| O/N=C/c1cnc(Oc2ccc3c(c2)B(O)OC3)cn1 | 1770 |
| O=C(OC1CCCCC1)c1cnc(Oc2ccc3c(c2)B(O)OC3)cn1 | 0.7 |
| COC(=O)c1ccc(Oc2ccc3c(c2)B(O)OC3)nn1 | 82 |
| CC(C)CCOC(=O)c1cnc(Oc2ccc3c(c2)B(O)OC3)cn1 | 0.4 |
| O=C(NCCO)c1cnc(Oc2ccc3c(c2)B(O)OC3)cn1 | > 10000 |
| N/C(=N\O)c1cnc(Oc2ccc3c(c2)B(O)OC3)cn1 | > 10000 |
| CC(C)S(=O)(=O)NC(=O)c1cnc(Oc2ccc3c(c2)B(O)OC3)cn1 | 190 |
| CCCCOC(=O)c1cnc(Oc2ccc3c(c2)B(O)OC3)cn1 | 0.2 |

Tested on: Plasmodium berghei
Experiment: Antiplasmodial activity against Plasmodium berghei infected in Swiss Webster mouse assessed as mouse survival at 30 mg/kg, po dosed once daily for 4 consecutive days beginning 1 hr after initial infection and measured on day 14 post infection by Giemsa staining method
Assay type: functional
Conditions: not given
Procedure, shortened: as §1

| SMILES | survival at 30 mg/kg [%] |
| --- | --- |
| CCN(CC)CCCC(C)Nc1ccnc2cc(Cl)ccc12 (stereo not given) [CHLOROQUINE] | 100 |

Tested on: Plasmodium berghei
Experiment: Antiplasmodial activity against Plasmodium berghei infected in Swiss Webster mouse assessed as mouse survival at 30 mg/kg, po dosed once daily for 4 consecutive days beginning 1 hr after initial infection and measured on day 11 post infection by Giemsa staining method
Assay type: functional
Conditions: not given
Procedure, shortened: as §1

| SMILES | survival at 30 mg/kg [%] |
| --- | --- |
| CCN(CC)CCCC(C)Nc1ccnc2cc(Cl)ccc12 (stereo not given) [CHLOROQUINE] | 100 |

Tested on: Plasmodium berghei
Experiment: Antiplasmodial activity against Plasmodium berghei infected in Swiss Webster mouse assessed as mouse survival at 30 mg/kg, po dosed once daily for 4 consecutive days beginning 1 hr after initial infection and measured on day 4 post infection by Giemsa staining method
Assay type: functional
Conditions: not given
Procedure, shortened: as §1

| SMILES | survival at 30 mg/kg [%] |
| --- | --- |
| CCN(CC)CCCC(C)Nc1ccnc2cc(Cl)ccc12 (stereo not given) [CHLOROQUINE] | 100 |

Tested on: Plasmodium berghei
Experiment: Antiplasmodial activity against Plasmodium berghei infected in Swiss Webster mouse assessed as mouse survival at 30 mg/kg, po dosed once daily for 4 consecutive days beginning 1 hr after initial infection and measured on day 12 post infection by Giemsa staining method
Assay type: functional
Conditions: not given
Procedure, shortened: as §1

| SMILES | survival at 30 mg/kg [%] |
| --- | --- |
| CCN(CC)CCCC(C)Nc1ccnc2cc(Cl)ccc12 (stereo not given) [CHLOROQUINE] | 100 |

Tested on: Plasmodium falciparum
Experiment: Antimalarial activity against chloroquine-sensitive Plasmodium falciparum 3D7 cultured in human erythrocytes incubated for 48 hrs by [3H]-hypoxanthine incorporation assay
Assay type: functional, organism-based
Conditions: not given
Procedure, shortened: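 3D7 parasites in human erythrocytes, RPMI-1640 with 0.5% Albumax II, […], 37 °C, 5% O2/5% CO2. Asynchronous cultures (0.5% parasitemia, 2% hematocrit) given 3-fold serial dilutions for 24 h. [3H]hypoxanthine then added for a further 24 h, and incorporation counted by scintillation. Normalised to drug-free infected cells. IC50 from at least three independent experiments.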

| SMILES | IC50 [nM] |
| --- | --- |
| CC(C)(N)COC(=O)c1cnc(Oc2ccc3c(c2)B(O)OC3)cn1 | 250 |
| CC(C)COC(=O)c1cnc(Oc2ccc3c(c2)B(O)OC3)cn1 | 2.5 |
| CC(C)(C)COC(=O)c1cnc(Oc2ccc3c(c2)B(O)OC3)cn1 | 8.9 |
| OB1OCc2ccc(Oc3cnccn3)cc21 | > 5000 |
| O/N=C/c1cnc(Oc2ccc3c(c2)B(O)OC3)cn1 | 3000 |
| O=C(OC1CCCCC1)c1cnc(Oc2ccc3c(c2)B(O)OC3)cn1 | 2.9 |
| COC(=O)c1ccc(Oc2ccc3c(c2)B(O)OC3)nn1 | 100 |
| CC(C)CCOC(=O)c1cnc(Oc2ccc3c(c2)B(O)OC3)cn1 | 2 |
| O=C(NCCO)c1cnc(Oc2ccc3c(c2)B(O)OC3)cn1 | 5900 |
| N/C(=N\O)c1cnc(Oc2ccc3c(c2)B(O)OC3)cn1 | > 5000 |
| CC(C)S(=O)(=O)NC(=O)c1cnc(Oc2ccc3c(c2)B(O)OC3)cn1 | 130 |
| CCCCOC(=O)c1cnc(Oc2ccc3c(c2)B(O)OC3)cn1 | 0.7 |

Tested on: Jurkat
Experiment: Cytotoxicity against human Jurkat cells incubated for 72 hrs by MTT assay
Assay type: cell-based
Conditions: not given

| SMILES | IC50 [nM] |
| --- | --- |
| CC(C)COC(=O)c1cnc(Oc2ccc3c(c2)B(O)OC3)cn1 | 17600 |
| O=C(OC1CCCCC1)c1cnc(Oc2ccc3c(c2)B(O)OC3)cn1 | 52400 |
| CCCCOC(=O)c1cnc(Oc2ccc3c(c2)B(O)OC3)cn1 | > 100000 |
